Where a name gives a salt, the structure may show the parent alone.

The test system of assay [1] is K562. Description: Growth inhibition of human K562 cells measured after 3 days by trypan blue assay. The class given is functional. The settings on record: K562, 72 h. In a few lines: (§1)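 Human leukemia cells exposed to compound for 3 days. Growth assessed by trypan blue method with total cell counts, and inhibition calculated relative to untreated control cells. GI50 taken as the concentration giving 50% growth inhibition. Doxorubicin hydrochloride and gambogic acid included as positive controls.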

Assay [2] concerns HL-60. Description: Growth inhibition of human HL60 cells measured after 3 days by trypan blue assay. The note with it: HL-60, 72 h. The class given is functional. In a few lines: as §1

As for `C=CC(C)(C)c1c(O)cc(O)c2c1O[C@]13[C@H](C2=O)[C@@H](OC)[C@@H]2C[C@H]1C(C)(C)O[C@@]3(/C=C/C(C)(C)O)C2=O`, the GI50 in assay [1] was found to be 3.8 µM; in assay [2], 8.8 µM.

In the case of `CC(C)=CCC12OC(C)(C)C3CC4(Oc5c(c(O)cc6c5C(C)(C)[C@@H](C)O6)C(=O)C4=CC31)C2=O` (some centres undefined), the results for the GI50 in assay [1] and in assay [2] were 1.7 µM and 0.7 µM, respectively.

For the compound `C=CC(C)(C)c1c(O)cc(O)c2c1OC13C(=CC4CC1C(C)(C)OC3(CC=C(C)C)C4=O)C2=O` (centres undefined), the results for the GI50 in assay [1] and in assay [2] were 1 µM and 0.4 µM, respectively.

Turning to `CC(C)=CC[C@@]12OC(C)(C)[C@H]3C[C@H](C=C4C(=O)c5c(O)cc6c(c5O[C@]431)C(C)(C)[C@H](CO)O6)C2=O`, the GI50 in assay [1] stood at 2.1 µM; in assay [2] it was 1.1 µM.

`C=CC(C)(C)c1c(O)cc(OC)c2c1OC13C(C2=O)[C@@H](OC)[C@@H]2C[C@H]1C(C)(C)O[C@@]3(CC=C(C)C)C2=O` (some centres undefined): the GI50 in assay [1] was 1.6 µM; in assay [2], 3.4 µM.

`CC(C)=CC[C@@]12OC(C)(C)[C@H]3C[C@H](C=C4C(=O)c5c(O)cc6c(c5O[C@]431)C(C)(C)[C@@H](C)O6)C2=O`: the GI50 turned out to be 2.1 µM in assay [1] and 1.2 µM in assay [2].

On to `C=CC(C)(C)c1c(OC)cc(O)c2c1OC13C(=CC4CC1C(C)(C)OC3(CC=C(C)C)C4=O)C2=O` (centres undefined), for which the concentration for 50% growth inhibition (GI50) in assay [1] was determined as 0.8 µM; in assay [2], 0.2 µM.

Take `C=CC(C)(C)c1c(O)cc(O)c2c1O[C@]13[C@H](C2=O)[C@@H](OCC)[C@@H]2C[C@H]1C(C)(C)OC3(CC=C(C)C)C2=O`: the results for the GI50 in assay [1] and in assay [2] were 2.1 µM and 4.5 µM, respectively.

As for `C=CC(C)(C)c1c(OC)cc(O)c2c1OC13CC4C(C=C1C2=O)C(CC=C(C)C)(OC4(C)C)C3=O` (centres undefined), the GI50 was determined as 1.5 µM in assay [1] and 1 µM in assay [2].

As to `C=CC(C)(C)c1c(O)cc(O)c2c1O[C@]13CC4[C@H]([C@@H](OC)C1C2=O)[C@@](CC=C(C)C)(OC4(C)C)C3=O` (some centres undefined), the GI50 in assay [1] came to 3.5 µM; in assay [2] it was 6.5 µM.

Regarding `CC(C)=CC[C@@]12OC(C)(C)[C@H]3C[C@H](C=C4C(=O)c5c(O)cc6c(c5O[C@]431)C(C)(C)[C@@H](CO)O6)C2=O`, the figures for the GI50 in assay [1] and in assay [2] were 2.1 µM and 1.1 µM, respectively.

Consider `C=CC(C)(C)c1c(O)cc(O)c2c1OC13CC4C(C=C1C2=O)C(CC=C(C)C)(OC4(C)C)C3=O` (centres undefined), for which the GI50 in assay [1] came out at 1.3 µM; in assay [2] it was 0.8 µM.

On to `CC(C)=CC[C@@]12OC(C)(C)C3C[C@H](C=C4C(=O)c5c(O)cc6c(c5O[C@]431)C(C)(C)[C@H](C)O6)C2=O`, for which the GI50 in assay [1] came to 3.6 µM; in assay [2] it was 1.9 µM.

Turning to `C=CC(C)(C)c1c(O)cc(O)c2c1O[C@]13C(C2=O)[C@@H](OC)[C@@H]2C[C@H]1C(C)(C)O[C@@]3(CC=C(C)C)C2=O` (some centres undefined), the GI50 in assay [1] came to 3.4 µM; in assay [2], 7.3 µM.

Regarding `CC(C)=CCC12OC(C)(C)C3CC4(Oc5c(c(O)cc6c5C(C)(C)[C@H](C)O6)C(=O)C4=CC31)C2=O` (some centres undefined), the GI50 in assay [1] is 1.6 µM; in assay [2], 0.9 µM.

On to `COc1cccc2c1C(=O)c1c(O)c3c(c(O)c1C2=O)C[C@@](O)(C(=O)CO)C[C@@H]3O[C@H]1C[C@H](N)[C@H](O)[C@H](C)O1` [DOXORUBICIN HYDROCHLORIDE], for which the 50% growth inhibitory concentration (GI50) in assay [1] and in assay [2] was 0.02 µM each time.

Consider `CC(C)=CCC[C@]1(C)C=Cc2c(O)c3c(c(CC=C(C)C)c2O1)O[C@]12C(=C[C@@H]4C[C@H]1C(C)(C)O[C@@]2(C/C=C(/C)C(=O)O)C4=O)C3=O` [GAMBOGIC ACID], for which the results for the GI50 in assay [1] and in assay [2] were 0.6 µM and 0.3 µM, respectively.

For the origin of these results see ChEMBL document CHEMBL4251713, “Bioassay- and Chemistry-Guided Isolation of Scalemic Caged Prenylxanthones from the Leaves of Garcinia bracteata” (2018).
